Granule exo inh: lytic granule exocytosis inhibition | TALL-104 LAMP-1 surface exposure, flow cytometry; cells stimulated with thapsigargin and PMA | AID 651702 | inhibition, % at 10 µM | 360,000 tested, 0.66% active;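 active = inhibition above about 55%, limit read from the data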
ASAP1 GAP inh: blocks human ASAP1-stimulated Arf1 GTP hydrolysis. Q9ULH1. GDP FP detection. inhibition, % at 16.5 µM. 360,000 tested, 0.19% active. AID 624377; in the data active = inhibition above about 25%;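 also: 0% = vehicle with enzyme and substrate and 100% = no enzyme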
Target sequence (Q9ULH1 325-724 limits assumed): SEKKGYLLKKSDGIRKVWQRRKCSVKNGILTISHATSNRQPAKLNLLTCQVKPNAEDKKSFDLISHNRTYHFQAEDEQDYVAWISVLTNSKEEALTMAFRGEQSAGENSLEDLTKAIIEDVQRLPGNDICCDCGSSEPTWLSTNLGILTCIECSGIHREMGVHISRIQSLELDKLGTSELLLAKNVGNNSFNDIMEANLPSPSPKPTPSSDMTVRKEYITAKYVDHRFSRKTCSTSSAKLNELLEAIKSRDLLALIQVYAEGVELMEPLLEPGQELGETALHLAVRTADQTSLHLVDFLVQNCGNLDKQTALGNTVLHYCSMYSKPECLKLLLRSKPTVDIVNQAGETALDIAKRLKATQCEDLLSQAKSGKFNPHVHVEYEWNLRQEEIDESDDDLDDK
V-ATPase pHluor: alters yeast V-ATPase proton transport. S. cerevisiae, pHLuorin cytosolic pH fluorescence. response, % at 10 µM. 350,000 tested, 0.37% active. AID 504577; in the data active = response mostly above about 7.3%, no sharp cut-off; inactive = mostly below about 5.4%; also: actives read high
NRP1-CendR mod: alters CendR peptide binding to human NRP-1 | O14786 | inhibition, % at 25 µM | AID 602438 | 360,000 tested, 0.85% active | FAM-RPARPAR peptide binding to NRP-1, fluorescence polarization;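 active = inhibition or corrected inhibition above about 18%, plus a signal ratio from 0.5 to 1.5, limit read from the data, passing the limit was not always enough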
ARFGAP1 inhibitor: rat ARFGAP1 inhibition; Arfgap1-stimulated ARF1 GTP hydrolysis, GDP FP detection; inhibition, % at 16.5 µM; 360,000 tested, 0.26% active; AID 651572;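 active = inhibition above a per-plate limit, mean inhibition of low control wells plus 3 SD, cut at about 25% in these data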;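 also: 0% = DMSO wells with enzyme and 100% = wells lacking Arfgap1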
Target sequence (Q62848 1-136 limits assumed): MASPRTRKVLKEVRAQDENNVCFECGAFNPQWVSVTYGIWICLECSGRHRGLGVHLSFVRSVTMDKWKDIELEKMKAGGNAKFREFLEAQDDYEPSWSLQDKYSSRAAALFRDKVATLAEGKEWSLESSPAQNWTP
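Repeats: one replicate per compound; assay system: rat Arfgap1 catalytic domain, aa 1-136; times: enzyme reaction 120 min at 25 °C after 20 min preincubation; detection: FP of antibody-bound GDP Alexa 633 tracer, ex 620/em 688 nm; benchmarks: high control wells lacking Arfgap1, low control full reaction with DMSO; reagent: human ARF1(Δ1-17)-GTP substrate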
* hit, by the source's call; · = no result given. Shown are actives, neighbours in structure and some others; about 2.2% of the full set was active somewhere.

SMILES	Granule exo inh	ASAP1 GAP inh	V-ATPase pHluor	NRP1-CendR mod	ARFGAP1 inhibitor
CCCCS(=O)(=O)N1CCN(C(=O)C(=O)c2cccc(C(F)(F)F)c2)CC1	·	-12	·	·	-8
COC(=O)CCC(=O)OC1(C)C(=O)C=C2C=C(C3CC3)N(C(CO)CO)C=C2C1=O (configuration not stated)	-3	-2	-1	27*	6
Cc1ccc(-c2cc(-c3ccccc3Cl)[nH]n2)c(O)c1	3	19	0	-11	17
FC(F)(F)c1cc(C(F)(F)F)c2ccc(Oc3ccccc3)nc2n1	-2	-7	0	33*	11
COc1ccc2cc3[n+](cc2c1O)CCc1cc2c(cc1-3)OCO2	-2	-2	·	31*	6
C[C@H](O)[C@@H]1C(=O)N2CCc3c([nH]c4cccc(-c5ccccc5)c34)[C@@H]2C[C@@H]1N(C)C(=O)NC1CCCCC1	·	4	·	·	-11
C[C@H](NC(=O)c1ccccc1)C(=O)N1CCN(Cc2ccc3c(c2)OCO3)CC1	-2	-2	-1	-9	-12
COc1ccc(NC(=O)c2oc3ccccc3c2NC(=O)C2CCCO2)cc1OC (configuration not stated)	7	-3	-4	18	1
Cc1nc(C)c(-c2ccc(SCC(=O)Nc3ccccc3)nn2)s1	1	-7	-3	0	-1
COCc1cccc(-c2csc(C(C)(NC(C)=O)c3ccccc3)n2)c1 (configuration not stated)	-2	-11	·	6	3
COc1ccc2c(-c3ccccc3)cc(SC(C)C(N)=O)nc2c1 (configuration not stated)	10	-1	-1	29*	-4
O=C(c1cccs1)N1CC=C(c2ccccc2)CC1	-4	5	-2	17*	-10
CN(C(=O)c1cccc(NC(=O)Cc2ccc(NC(=O)C3CCCN(S(=O)(=O)c4cccc([N+](=O)[O-])c4)C3)cc2)c1)C1CCC1 (configuration not stated)	-2	-10	-1	-4	-1
Cc1ccc(C)c(S(=O)(=O)N(C)c2ccc(OC(=O)C3CCN(C(=O)Nc4ccccc4)CC3)cc2)c1	2	-12	2	25*	5
COC/C=C/C1=CC2=CC(=O)C(C)(OC(=O)c3cnc4ccccc4n3)C(=O)C2=CN1Cc1ccc(OC)cc1 (configuration not stated)	-22	-2	-9	37*	12
C=CCn1c(-c2ccc(Cl)cc2)cnc1SC(C)C(N)=O (configuration not stated)	-5	1	0	19*	2
COc1ccc(CN(C)C(=O)CCNS(=O)(=O)c2ccccc2)c(OC)c1	4	-12	·	29*	-3
COc1ccc(C2CC(C(F)(F)F)n3nc(C(=O)O)c(Cl)c3N2)cc1OC (configuration not stated)	-3	-6	-1	35*	-10
COc1cc2c(c(OC)c1OC)-c1c(cc(OC)c(OC)c1OC)C[C@](C)(O)[C@@H](C)C2	11	-1	6	39*	-16
COc1ccc(C(=O)CCN2CCCCCC2)cc1	0	-4	3	-2	1
Cc1ccccc1CN1[C@@H](Cc2ccccc2)COCCS1(=O)=O	10	-1	12	26*	-7
Cc1cc(C(=O)COC(=O)c2n[nH]c(=O)c3ccccc23)c(C)n1C	3	1	0	14	13
Nc1nnc(CSCc2ccc(Cl)cc2)s1	10	0	3	1	14
CCOc1ccc(CCN2C(=S)N([C@@H](CC(C)C)CN3CCCC3CN3C(=S)NC[C@@H]3CC(C)C)C[C@@H]2Cc2ccccc2)cc1 (some centres not stated)	-4	0	0	4	-3
Cc1ccnc(Nc2cccnc2)n1	0	11	·	-2	10
SMILES	Granule exo inh	ASAP1 GAP inh	V-ATPase pHluor	NRP1-CendR mod	ARFGAP1 inhibitor
O=C(NCC(=O)N(c1ccccc1F)C(C(=O)NC1CCCC1)c1ccco1)c1ccco1 (configuration not stated)	17	-5	-2	5	7
OC(c1ccc(Cl)cc1)c1ncc(-c2cccc(C(F)(F)F)c2)[nH]1 (configuration not stated)	4	-4	·	-7	2
N#Cc1ccccc1NC(=O)COC(=O)/C=C/c1cn(-c2ccccc2)nc1-c1ccc(Cl)cc1	4	12	-1	4	-9
Cc1cc(=S)cc(C)n1CCCO	-1	-3	2	32*	-7
CN1C(=CC=C2C=C(I)C(=O)C(I)=C2)C(C)(C)c2ccccc21	89*	6	-1	-53	0
Cc1ccc(NS(=O)(=O)Cc2ccccc2)nc1	-5	2	6	26*	-6
CC(C)CN1CCC(=O)N([C@H](CSc2ccc(Br)cc2)Cc2ccccc2)CC1	2	6	-6	24*	-6
COc1ccc(-c2sc3ccc(OC)cc3c2-c2ccc(O)cc2)cc1	34	17	2	-2	17
CCOc1ccccc1NC(=O)c1ccc(OCC)c([N+](=O)[O-])c1	4	3	-5	-4	-2
Cc1c(NC(=O)COC(=O)C2(c3ccc(F)cc3)CCCC2)c(=O)n(-c2ccccc2)n1C	2	-1	-1	22*	-2
CCOC(=O)C(=CN(CCc1ccccc1)CC(=O)OC)C(=O)OCC	-3	3	1	26*	10
CCOC(=O)N1CCN(C(=O)C2CCN(C(=O)c3ccc([N+](=O)[O-])cc3)CC2)CC1	3	1	2	12	7
CN(CC(=O)Nc1ccc(Cl)c(C(F)(F)F)c1)C(=O)CCCNC(=O)c1ccc(Cl)cc1	-2	13	-1	-16	-2
CN1C(=O)/C(=N/OC(=O)c2ccccc2)c2ccccc21	87*	0	-2	-1	-13
OCCN(Cc1ccccc1)CC(O)COc1ccc2c(c1)OCO2 (configuration not stated)	10	7	-3	5	-5
Cc1ccc(C(=O)/C=C/NCc2ccc(F)cc2)cc1	0	2	-2	36*	-11
CCOC(=O)c1c(-c2cccc([N+](=O)[O-])c2)csc1NC(=O)CCCOc1ccccc1OC	-2	6	-1	33*	-6
COc1ccc(Cl)cc1NS(=O)(=O)c1cccc(C(=O)NCC2(N(C)C)CCCCC2)c1	1	-1	5	10	0
OC(c1ccccc1)(c1ccccc1)C1CCN(CCCOc2cccc(F)c2)CC1	·	-2	·	·	4
O=C(NCc1ccco1)c1ccc(-c2ccc3nccn3c2)cc1	3	7	·	-13	1
O=[N+]([O-])c1ccc(N2CCN(C(=S)NCc3ccc(Cl)cc3)CC2)cc1	68*	20	2	6	5
NC(N)=N/N=C(\N=Nc1ccccc1)c1ccc(Cl)cc1	56*	3	3	6	-13
COc1ccccc1/C=C/C=C(\C#N)C(=O)NC(C)c1ccccc1 (configuration not stated)	77*	-3	0	-8	2
